Measurements from ChEMBL document CHEMBL3600298, “Antiproliferative and apoptosis-inducing activities of novel naphthalimide-cyclam conjugates through dual topoisomerase (topo) I/II inhibition” (Bioorg Med Chem, 2015).
Activity calls are given as the source filed them. The calls are words filed in the database; no cut-off is given here.

Legend:
Bos taurus [1] = organism: Bos taurus; experiment: Inhibition of calf thymus topoisomerase 1 assessed as reduction in relaxation of supercoiled pBR322 DNA at 200 uM incubated for 30 mins by ethidium bromide staining based electrophoresis method
How it was run: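 Calf thymus topo I, 0.1 units, with 0.5 µg supercoiled pBR322 DNA and compound in topo I buffer with 0.01% BSA, 20 µL total. Incubated 30 min at 37 °C. Reaction stopped with 10% SDS plus loading dye. Run on 0.8% agarose gel in TAE, 35 min at 120 V. Gel stained with ethidium bromide and imaged under UV.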

HeLa [2] = experiment: Cytotoxicity against human HeLa cells incubated for 24 hrs by sulforhodamine B assay; type: functional, cell-based
[3] = biological target: DNA topoisomerase 2-alpha (Homo sapiens) (UniProt P11388); experiment: Inhibition of human topoisomerase 2 assessed as reduction in ATP-dependent kDNA decatenation at 100 uM incubated for 30 mins by ethidium bromide staining based electrophoresis method
Chain of DNA topoisomerase 2-alpha (Homo sapiens) (P11388 whole entry): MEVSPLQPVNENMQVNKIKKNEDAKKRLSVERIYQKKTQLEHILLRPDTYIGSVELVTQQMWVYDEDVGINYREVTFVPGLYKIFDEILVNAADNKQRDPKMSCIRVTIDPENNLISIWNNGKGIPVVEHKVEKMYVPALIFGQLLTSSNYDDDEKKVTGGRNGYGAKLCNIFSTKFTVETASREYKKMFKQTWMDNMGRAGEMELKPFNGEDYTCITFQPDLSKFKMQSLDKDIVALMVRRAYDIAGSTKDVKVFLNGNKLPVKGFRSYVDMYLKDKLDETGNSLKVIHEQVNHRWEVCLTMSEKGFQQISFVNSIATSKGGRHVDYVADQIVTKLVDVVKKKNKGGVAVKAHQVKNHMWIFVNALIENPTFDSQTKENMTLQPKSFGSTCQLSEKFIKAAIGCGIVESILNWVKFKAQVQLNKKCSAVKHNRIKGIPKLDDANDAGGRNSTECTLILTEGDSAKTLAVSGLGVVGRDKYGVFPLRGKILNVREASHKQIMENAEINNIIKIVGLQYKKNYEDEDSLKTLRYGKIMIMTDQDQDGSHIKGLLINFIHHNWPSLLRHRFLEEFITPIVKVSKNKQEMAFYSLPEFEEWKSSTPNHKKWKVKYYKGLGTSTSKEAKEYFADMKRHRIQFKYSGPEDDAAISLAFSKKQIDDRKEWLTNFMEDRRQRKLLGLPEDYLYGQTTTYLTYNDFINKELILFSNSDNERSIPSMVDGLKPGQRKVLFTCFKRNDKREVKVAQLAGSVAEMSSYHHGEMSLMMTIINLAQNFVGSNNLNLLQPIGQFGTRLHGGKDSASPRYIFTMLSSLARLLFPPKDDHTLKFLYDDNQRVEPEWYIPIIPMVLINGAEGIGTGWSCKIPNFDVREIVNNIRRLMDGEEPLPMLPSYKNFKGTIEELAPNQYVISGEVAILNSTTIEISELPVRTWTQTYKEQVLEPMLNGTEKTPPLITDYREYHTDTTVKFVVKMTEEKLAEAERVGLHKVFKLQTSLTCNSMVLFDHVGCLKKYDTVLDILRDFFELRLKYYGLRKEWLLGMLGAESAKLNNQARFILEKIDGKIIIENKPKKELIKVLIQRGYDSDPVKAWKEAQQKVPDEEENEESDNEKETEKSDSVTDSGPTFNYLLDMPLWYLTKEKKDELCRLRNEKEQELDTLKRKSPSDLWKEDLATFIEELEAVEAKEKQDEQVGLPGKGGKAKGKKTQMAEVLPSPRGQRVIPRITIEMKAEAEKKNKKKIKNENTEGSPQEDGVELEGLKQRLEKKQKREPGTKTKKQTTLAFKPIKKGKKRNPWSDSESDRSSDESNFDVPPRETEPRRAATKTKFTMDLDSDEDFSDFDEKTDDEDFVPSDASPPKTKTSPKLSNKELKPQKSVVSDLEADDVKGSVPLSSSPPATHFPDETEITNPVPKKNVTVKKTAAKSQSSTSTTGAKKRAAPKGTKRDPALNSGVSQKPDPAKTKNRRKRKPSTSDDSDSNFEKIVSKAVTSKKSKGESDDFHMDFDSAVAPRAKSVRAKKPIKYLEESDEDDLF

Bos taurus [4] = organism: Bos taurus; experiment: Inhibition of calf thymus topoisomerase 1 assessed as reduction in relaxation of supercoiled pBR322 DNA at 100 uM incubated for 30 mins by ethidium bromide staining based electrophoresis method
How it was run: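 Calf thymus topo I (0.1 unit) incubated with 0.5 μg supercoiled pBR322 DNA and compound for 30 min at 37 °C in topo I buffer with 0.01% BSA, 20 μL total. Reaction stopped with SDS/loading dye. Samples run on 0.8% agarose in TAE, 35 min at 120 V, then stained with ethidium bromide and imaged under UV.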

Calf thymus DNA = experiment: Binding affinity to calf thymus DNA assessed as induction of conformational changes at 20 uM by CD spectroscopy; type: nucleic-acid assay; settings: Bos taurus
How it was run: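 ct-DNA in 20 mM Tris–HCl pH 7.4, concentration set from molar absorption coefficient 6600 M−1 cm−1, A260/A280 above 1.8; 100 μM DNA with 20 μM compound for 2 h at 25 °C; CD spectra recorded 200–400 nm in 1 cm quartz cell.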

HeLa [5] = experiment: Induction of apoptosis in human HeLa cells assessed as late apoptotic cells level at 10 uM incubated for 24 hrs by annexin V-FITC and propidium iodide staining based flow cytometry (reference value: 1.81%); type: functional
How it was run: (§1)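 HeLa cells seeded at 1 × 10^6 per well and exposed to compound at 10 μM for 24 h. Cells then treated with cold PBS and resuspended in binding buffer. Annexin V-FITC added, followed by 15 min at 4 °C in the dark. Apoptotic cells quantified by annexin V/PI double staining.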

HeLa [6] = experiment: Induction of apoptosis in human HeLa cells at 10 uM incubated for 24 hrs by annexin V-FITC and propidium iodide staining based flow cytometry; type: functional; how it was run: as §1
HeLa [7] = experiment: Induction of apoptosis in human HeLa cells assessed as early apoptotic cells level at 10 uM incubated for 24 hrs by annexin V-FITC and propidium iodide staining based flow cytometry (reference value: 0.72%); type: functional; how it was run: as §1
A549 = experiment: Cytotoxicity against human A549 cells incubated for 24 hrs by sulforhodamine B assay; type: functional, cell-based; settings: A549, 24 h
HCT-116 = experiment: Cytotoxicity against human HCT116 cells incubated for 24 hrs by sulforhodamine B assay; type: functional, cell-based; settings: HCT-116, 24 h

**Q.** For `CC[C@@]1(O)C(=O)OCc2c1cc1n(c2=O)Cc2cc3ccccc3nc2-1`, which inhibition (Bos taurus [1]) is on record?
**A.** The inhibition was “Active”.

**Q.** How did the IC50 (HeLa [2]) turn out when `CN(C)CCN1C(=O)c2cccc3cc(N)cc(c23)C1=O` [AMONAFIDE] was run?
**A.** The IC50 was 9.52 µM.

**Q.** And the inhibition [3]?
**A.** The inhibition was “Active”.

**Q.** And the inhibition (Bos taurus [4])?
**A.** The inhibition was “Active”.

**Q.** `CCCCCCCCNc1ccc2c3c(cccc13)C(=O)N(CCCN1CCCNCCNCCCNCC1)C2=O` was tested. Which Activity (Calf thymus DNA) did it give?
**A.** The Activity was “Active”.

**Q.** And the IC50 (HeLa [2])?
**A.** Its IC50 is 8.4 µM.

**Q.** And the Activity (HeLa [5])?
**A.** Its Activity is 98.46%.

**Q.** And the Activity (HeLa [6])?
**A.** The Activity was greater than 90%.

**Q.** What about the inhibition [3] of the same compound?
**A.** The inhibition was “Active”.

**Q.** What about the Activity (HeLa [7]) of the same compound?
**A.** The Activity was 1.49%.

**Q.** And the IC50 (A549)?
**A.** Its IC50 is 11.6 µM.

**Q.** What about the IC50 (HCT-116) of the same compound?
**A.** The IC50 was 8.07 µM.

**Q.** What about the inhibition (Bos taurus [4]) of the same compound?
**A.** The inhibition was “Active”.

**Q.** What does the source list for `CCCCN1C(=O)c2cccc3c(NCCN4CCCNCCNCCCNCC4)ccc(c23)C1=O`?
**A.** IC50 (HeLa [2]): 19.2 µM; IC50 (A549): 38.9 µM; IC50 (HCT-116): 29.2 µM

**Q.** Which inhibition [3] does the source give for `COc1cccc2c1C(=O)c1c(O)c3c(c(O)c1C2=O)C[C@@](O)(C(=O)CO)C[C@@H]3O[C@H]1C[C@H](N)[C@H](O)[C@H](C)O1` here?
**A.** Its inhibition is “Active”.

**Q.** What does the source list for `CCCCCCCCN1C(=O)c2cccc3c(NCCN4CCCNCCNCCCNCC4)ccc(c23)C1=O`?
**A.** IC50 (HeLa [2]): 10.1 µM; Activity (HeLa [5]): 60.48%; Activity (HeLa [6]): >90%; inhibition [3]: Active; Activity (HeLa [7]): 39.47%; IC50 (A549): 15.8 µM; IC50 (HCT-116): 16.7 µM; inhibition (Bos taurus [4]): Active

**Q.** How did the IC50 (HeLa [2]) turn out when `CNc1ccc2c3c(cccc13)C(=O)N(CCCN1CCCNCCNCCCNCC1)C2=O` was run?
**A.** Its IC50 is greater than 50 µM.

**Q.** And the IC50 (A549)?
**A.** Its IC50 is greater than 50 µM.

**Q.** And the IC50 (HCT-116)?
**A.** Its IC50 is greater than 50 µM.

**Q.** For `CCCCNc1ccc2c3c(cccc13)C(=O)N(CCCN1CCCNCCNCCCNCC1)C2=O`, which IC50 (HeLa [2]) is on record?
**A.** Its IC50 is greater than 50 µM.

**Q.** And the IC50 (A549)?
**A.** The IC50 was greater than 50 µM.

**Q.** And the IC50 (HCT-116)?
**A.** The IC50 was greater than 50 µM.

**Q.** `CCCCCCCCCCCCNc1ccc2c3c(cccc13)C(=O)N(CCCN1CCCNCCNCCCNCC1)C2=O` was tested. Which IC50 (HeLa [2]) did it give?
**A.** Its IC50 is 9.36 µM.

**Q.** And the Activity (HeLa [5])?
**A.** Its Activity is 32.47%.

**Q.** What about the Activity (HeLa [6]) of the same compound?
**A.** Its Activity is greater than 90%.

**Q.** What about the inhibition [3] of the same compound?
**A.** Its inhibition is “Active”.

**Q.** And the Activity (HeLa [7])?
**A.** Its Activity is 59.52%.

**Q.** And the IC50 (A549)?
**A.** The IC50 was 15.8 µM.

**Q.** And the IC50 (HCT-116)?
**A.** The IC50 was 13 µM.

**Q.** What about the inhibition (Bos taurus [4]) of the same compound?
**A.** Its inhibition is “Active”.

**Q.** For `C1CNCCNCCCNCCNC1`, which IC50 (HeLa [2]) is on record?
**A.** Its IC50 is greater than 50 µM.

**Q.** And the IC50 (A549)?
**A.** Its IC50 is greater than 50 µM.

**Q.** And the IC50 (HCT-116)?
**A.** Its IC50 is greater than 50 µM.

**Q.** With `CN1C(=O)c2cccc3c(NCCN4CCCNCCNCCCNCC4)ccc(c23)C1=O` as the compound, how does the IC50 (HeLa [2]) read?
**A.** The IC50 was 13.8 µM.

**Q.** And the IC50 (A549)?
**A.** Its IC50 is 34.3 µM.

**Q.** What about the IC50 (HCT-116) of the same compound?
**A.** The IC50 was 34.1 µM.

**Q.** How did the IC50 (HeLa [2]) turn out when `CCCCCCCCCCCCN1C(=O)c2cccc3c(NCCN4CCCNCCNCCCNCC4)ccc(c23)C1=O` was run?
**A.** The IC50 was 11.8 µM.

**Q.** What about the Activity (HeLa [5]) of the same compound?
**A.** Its Activity is 13.54%.

**Q.** What about the Activity (HeLa [6]) of the same compound?
**A.** The Activity was greater than 90%.

**Q.** And the inhibition [3]?
**A.** Its inhibition is “Active”.

**Q.** And the Activity (HeLa [7])?
**A.** Its Activity is 86.4%.

**Q.** What about the IC50 (A549) of the same compound?
**A.** Its IC50 is 18.4 µM.

**Q.** And the IC50 (HCT-116)?
**A.** The IC50 was 18.2 µM.

**Q.** What about the inhibition (Bos taurus [4]) of the same compound?
**A.** Its inhibition is “Active”.
